Assay results as given in ChEMBL document CHEMBL5724801, “EUbOPEN Chemogenomics Library - Multiplex” (2024).
Where “and” joins values, the source holds several entries; their conditions need not be identical. Equal values may be shown once.

Test system: HEK-293T
Test: Multiplex assay against HEK293T
Assay type: toxicity, cell-based
Conditions: human
Summary of the method: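 Live cells were stained at seeding with Hoechst33342, BioTracker Green Microtubule Cytoskeleton Dye, MitoTracker Red and Annexin V Alexa Fluor 680, then imaged on a CQ1 microscope at 37°C and 5% CO2 after compound addition. CellPathfinder machine-learning gating split cells into Hoechst high-intensity objects or normal cells. Normal cells were split into healthy, pyknosed or fragmented nuclei, and pyknosed cells into mitotic or apoptotic. Tubulin, mitochondrial-mass and membrane-permeability phenotypes are per cents of healthy-nucleus cells.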

[1] = 12 h, 1 µM, compound concentration 1 uM
[2] = 12 h, 10 µM, compound concentration 10 uM
[3] = 24 h, 1 µM, compound concentration 1 uM
[4] = 24 h, 10 µM, compound concentration 10 uM
[5] = 48 h, 1 µM, compound concentration 1 uM
[6] = 48 h, 10 µM, compound concentration 10 uM

For Cc1ccc(F)cc1C(=O)Nc1ccc(C(=O)N2Cc3cccn3Cc3ccccc32)c(Cl)c1 [LIXIVAPTAN], the “Population Apoptotic (%)” value [1] was 36% and 40%, the “Population Fragmented Nuclei (%)” value [1] was 5% and 6% and the “Population Healthy Nuclei (%)” value [1] was 83% and 74%. For the same compound, the “Population Hoechst High Intensity Objects (%)” value [1] was 7% and 5%, the “Population Membrane Permeable-Phenotype (%)” value [1] was 0% and the “Population Mitochondria Different-Phenotype (%)” value [1] was 45% and 57%. For the same compound, the “Population Mitotic Cells (%)” value [1] was 63% and 60%, the “Population Normal (%)” value [1] was 92% and 94% and the “Population Pyknosed Nuclei (%)” value [1] was 10% and 19%. The “Population Tubulin-Different-Phenotype (%)” value [1] was 38% and 32%, the “Total Cell Count” value [1] was 486 and 335 and the “Population Apoptotic (%)” value [2] was 46% and 50%. For the same compound, the “Population Fragmented Nuclei (%)” value [2] was 6%, the “Population Healthy Nuclei (%)” value [2] was 70% and 67% and the “Population Hoechst High Intensity Objects (%)” value [2] was 10% and 6%. For the same compound, the “Population Membrane Permeable-Phenotype (%)” value [2] was 0% and 1%, the “Population Mitochondria Different-Phenotype (%)” value [2] was 75% and 81% and the “Population Mitotic Cells (%)” value [2] was 53% and 50%. For the same compound, the “Population Normal (%)” value [2] was 89% and 93%, the “Population Pyknosed Nuclei (%)” value [2] was 22% and 25% and the “Population Tubulin-Different-Phenotype (%)” value [2] was 78% and 67%. The “Total Cell Count” value [2] was 339 and 357, the “Population Apoptotic (%)” value [3] was 30% and 36% and the “Population Fragmented Nuclei (%)” value [3] was 9% and 10%. The “Population Healthy Nuclei (%)” value [3] was 77% and 76%, the “Population Hoechst High Intensity Objects (%)” value [3] was 5% and 7% and the “Population Membrane Permeable-Phenotype (%)” value [3] was 0%. For the same compound, the “Population Mitochondria Different-Phenotype (%)” value [3] was 30% and 42%, the “Population Mitotic Cells (%)” value [3] was 69% and 63% and the “Population Normal (%)” value [3] was 94% and 92%. The “Population Pyknosed Nuclei (%)” value [3] was 13%, the “Population Tubulin-Different-Phenotype (%)” value [3] was 24% and 22% and the “Total Cell Count” value [3] was 595 and 423. The “Population Apoptotic (%)” value [4] was 37% and 58%, the “Population Fragmented Nuclei (%)” value [4] was 5% and 8% and the “Population Healthy Nuclei (%)” value [4] was 69% and 72%. For the same compound, the “Population Hoechst High Intensity Objects (%)” value [4] was 7% and 6%, the “Population Membrane Permeable-Phenotype (%)” value [4] was 0% and the “Population Mitochondria Different-Phenotype (%)” value [4] was 74% and 78%. The “Population Mitotic Cells (%)” value [4] was 62% and 41%, the “Population Normal (%)” value [4] was 92% and 93% and the “Population Pyknosed Nuclei (%)” value [4] was 24% and 19%. The “Population Tubulin-Different-Phenotype (%)” value [4] was 71% and 69%, the “Total Cell Count” value [4] was 392 and 401 and the “Population Apoptotic (%)” value [5] was 22% and 17%. The “Population Fragmented Nuclei (%)” value [5] was 12%, the “Population Healthy Nuclei (%)” value [5] was 80% and the “Population Hoechst High Intensity Objects (%)” value [5] was 2% and 4%. For the same compound, the “Population Membrane Permeable-Phenotype (%)” value [5] was 0%, the “Population Mitochondria Different-Phenotype (%)” value [5] was 19% and 24% and the “Population Mitotic Cells (%)” value [5] was 77% and 82%. For the same compound, the “Population Normal (%)” value [5] was 97% and 95%, the “Population Pyknosed Nuclei (%)” value [5] was 6% and 7% and the “Population Tubulin-Different-Phenotype (%)” value [5] was 17% and 21%. For the same compound, the “Total Cell Count” value [5] was 995 and 643, the “Population Apoptotic (%)” value [6] was 43% and 46% and the “Population Fragmented Nuclei (%)” value [6] was 9% and 11%. The “Population Healthy Nuclei (%)” value [6] was 74%, the “Population Hoechst High Intensity Objects (%)” value [6] was 7% and 8% and the “Population Membrane Permeable-Phenotype (%)” value [6] was 0%. For the same compound, the “Population Mitochondria Different-Phenotype (%)” value [6] was 72% and 71%, the “Population Mitotic Cells (%)” value [6] was 56% and 53% and the “Population Normal (%)” value [6] was 92% and 91%. For the same compound, the “Population Pyknosed Nuclei (%)” value [6] was 16% and 14%, the “Population Tubulin-Different-Phenotype (%)” value [6] was 69% and 59% and the “Total Cell Count” value [6] was 489 and 437.

In the case of Cc1onc(-c2ccccc2Cl)c1C(=O)N(C)c1ccc(Cl)cc1, the “Population Apoptotic (%)” value [1] is reported as 35% and 37%, the “Population Fragmented Nuclei (%)” value [1] is reported as 8% and 3% and the “Population Healthy Nuclei (%)” value [1] is reported as 79% and 84%. For the same compound, the “Population Hoechst High Intensity Objects (%)” value [1] was 9% and 6%, the “Population Membrane Permeable-Phenotype (%)” value [1] was 0% and the “Population Mitochondria Different-Phenotype (%)” value [1] was 41% and 59%. The “Population Mitotic Cells (%)” value [1] was 64% and 62%, the “Population Normal (%)” value [1] was 90% and 93% and the “Population Pyknosed Nuclei (%)” value [1] was 12%. The “Population Tubulin-Different-Phenotype (%)” value [1] was 25%, the “Total Cell Count” value [1] was 375 and 320 and the “Population Apoptotic (%)” value [2] was 38% and 45%. For the same compound, the “Population Fragmented Nuclei (%)” value [2] was 7% and 4%, the “Population Healthy Nuclei (%)” value [2] was 79% and 80% and the “Population Hoechst High Intensity Objects (%)” value [2] was 12% and 6%. The “Population Membrane Permeable-Phenotype (%)” value [2] was 0%, the “Population Mitochondria Different-Phenotype (%)” value [2] was 49% and 65% and the “Population Mitotic Cells (%)” value [2] was 61% and 54%. The “Population Normal (%)” value [2] was 87% and 93%, the “Population Pyknosed Nuclei (%)” value [2] was 13% and 14% and the “Population Tubulin-Different-Phenotype (%)” value [2] was 43% and 35%. The “Total Cell Count” value [2] was 357 and 330, the “Population Apoptotic (%)” value [3] was 23% and 42% and the “Population Fragmented Nuclei (%)” value [3] was 9% and 5%. For the same compound, the “Population Healthy Nuclei (%)” value [3] was 81%, the “Population Hoechst High Intensity Objects (%)” value [3] was 5% and 3% and the “Population Membrane Permeable-Phenotype (%)” value [3] was 1%. The “Population Mitochondria Different-Phenotype (%)” value [3] was 21% and 44%, the “Population Mitotic Cells (%)” value [3] was 76% and 57% and the “Population Normal (%)” value [3] was 94% and 96%. For the same compound, the “Population Pyknosed Nuclei (%)” value [3] was 9% and 12%, the “Population Tubulin-Different-Phenotype (%)” value [3] was 14% and 18% and the “Total Cell Count” value [3] was 523 and 383. The “Population Apoptotic (%)” value [4] was 45% and 29%, the “Population Fragmented Nuclei (%)” value [4] was 8% and 7% and the “Population Healthy Nuclei (%)” value [4] was 79% and 82%. For the same compound, the “Population Hoechst High Intensity Objects (%)” value [4] was 5% and 3%, the “Population Membrane Permeable-Phenotype (%)” value [4] was 1% and 0% and the “Population Mitochondria Different-Phenotype (%)” value [4] was 32% and 47%. The “Population Mitotic Cells (%)” value [4] was 54% and 70%, the “Population Normal (%)” value [4] was 94% and 96% and the “Population Pyknosed Nuclei (%)” value [4] was 12% and 9%. The “Population Tubulin-Different-Phenotype (%)” value [4] was 20%, the “Total Cell Count” value [4] was 478 and 413 and the “Population Apoptotic (%)” value [5] was 21% and 31%. The “Population Fragmented Nuclei (%)” value [5] was 14% and 11%, the “Population Healthy Nuclei (%)” value [5] was 79% and 82% and the “Population Hoechst High Intensity Objects (%)” value [5] was 2%. For the same compound, the “Population Membrane Permeable-Phenotype (%)” value [5] was 0% and 1%, the “Population Mitochondria Different-Phenotype (%)” value [5] was 11% and 23% and the “Population Mitotic Cells (%)” value [5] was 78% and 68%. The “Population Normal (%)” value [5] was 97%, the “Population Pyknosed Nuclei (%)” value [5] was 6% and 5% and the “Population Tubulin-Different-Phenotype (%)” value [5] was 9% and 12%. For the same compound, the “Total Cell Count” value [5] was 932 and 620, the “Population Apoptotic (%)” value [6] was 33% and 20% and the “Population Fragmented Nuclei (%)” value [6] was 14% and 12%. The “Population Healthy Nuclei (%)” value [6] was 76% and 81%, the “Population Hoechst High Intensity Objects (%)” value [6] was 3% and the “Population Membrane Permeable-Phenotype (%)” value [6] was 1% and 0%. For the same compound, the “Population Mitochondria Different-Phenotype (%)” value [6] was 16% and 25%, the “Population Mitotic Cells (%)” value [6] was 66% and 79% and the “Population Normal (%)” value [6] was 96%. For the same compound, the “Population Pyknosed Nuclei (%)” value [6] was 8% and 6%, the “Population Tubulin-Different-Phenotype (%)” value [6] was 15% and 16% and the “Total Cell Count” value [6] was 755 and 652.
